Drawing on ChEMBL document CHEMBL1125564, “Selective, centrally acting serotonin 5-HT2 antagonists. 2. Substituted 3-(4-fluorophenyl)-1H-indoles” (J Med Chem, 1992), this text covers ED50 and IC50 for 20 compounds.

The test system of assay [1] is Rattus norvegicus. Description: Compound was evaluated for the inhibition of pergolide-induced reactions after 2 hr (administered subcutaneously). The assay is classed as functional. The following applies: sc. The method, boiled down:
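Male Wistar rats with unilateral 6-OHDA lesions; test compound given sc 2 h before pergolide (0.05 μmol/kg, sc) to induce contralateral circling. Each dose scored as percent of the rat's mean control sessions 1 week before and 1 week after the test, at least four rats per dose. ED50 by log-probit analysis.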

Assay [2] deals with Rattus norvegicus. As to the kind of experiment: Compound was evaluated for the inhibition of quipazine-induced head twitches after 2 hr (administered subcutaneously). The assay is classed as functional. The following applies: sc. The method, boiled down:
(§1)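 Male Wistar rats (Mol:Wist, SPF, 170–270 g), at least four per dose, dosed sc or po 2 or 24 h before quipazine (15 μmol/kg, sc). Head twitches counted 30–40 min after quipazine and expressed as percent of a quipazine-treated control group. ED50 by log-probit analysis.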

Assay [3] has as its target T1, Alpha-1A adrenergic receptor (Rattus norvegicus, UniProt P43140).
T1 sequence (P43140 whole entry): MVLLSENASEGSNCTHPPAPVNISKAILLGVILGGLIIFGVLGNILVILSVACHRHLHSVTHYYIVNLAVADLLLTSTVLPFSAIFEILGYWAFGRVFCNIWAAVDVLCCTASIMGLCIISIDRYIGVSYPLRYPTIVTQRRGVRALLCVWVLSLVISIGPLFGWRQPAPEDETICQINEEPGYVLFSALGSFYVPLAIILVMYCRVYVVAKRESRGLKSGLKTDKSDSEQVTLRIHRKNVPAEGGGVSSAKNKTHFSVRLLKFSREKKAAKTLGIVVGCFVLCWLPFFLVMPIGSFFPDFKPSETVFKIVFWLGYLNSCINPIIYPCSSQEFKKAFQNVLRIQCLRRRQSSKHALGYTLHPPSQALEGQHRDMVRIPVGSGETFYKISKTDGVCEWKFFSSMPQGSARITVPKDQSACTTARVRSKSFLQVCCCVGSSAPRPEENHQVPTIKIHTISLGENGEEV
As to the kind of experiment: Displacement of [3H]prazosin from Alpha-1 adrenergic receptor in whole rat brain membranes. The assay is classed as cell membranes. The method, boiled down: (§2)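 Two full concentration curves per compound, five concentrations in triplicate covering three decades. IC50 read from log-concentration curves, given as logarithmic mean of at least two determinations. Ratios beyond 3 × SD prompted extra runs, with outliers discarded.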

Assay [4] deals with Rattus norvegicus. Description: Compound was evaluated for the inhibition of quipazine-induced head twitches after 24 hr (administered subcutaneously). The assay is classed as functional. The following applies: sc. The method, boiled down:
as §1

For assay [5], the target named is Serotonin 2 (5-HT2) receptor (Rattus norvegicus, UniProt P30994+P08909+P14842). As to the kind of experiment: Displacement of [3H]ketanserin from 5-hydroxytryptamine 2 receptor in rat cortical membranes. The assay is classed as cell membranes, Membrane. Summed up:
as §2
On the technique in general: Loss of bound radioactivity is the signal in a displacement assay; it reports binding, not function.

The target in a further assay is D(2) dopamine receptor (Rattus norvegicus, UniProt P61169). As to the kind of experiment: Displacement of [3H]spiperone from Dopamine receptor D2 rat striatal membranes. The assay is classed as cell membranes, Membrane. The method, boiled down: as §2
For assay [6], the system named is Rattus norvegicus. Description: Compound was evaluated for the inhibition of quipazine-induced head twitches after 24 hr (administered perorally). The following applies: po. The assay is classed as functional. The method, boiled down: as §1

The ED50 is the dose at which the effect has come halfway, by size or by number of responders. The IC50 is the concentration needed to halve the response being measured. Read a high IC50 as weaker potency.

Each structure is given as a SMILES string.

Chain of D(2) dopamine receptor (P61169 whole entry): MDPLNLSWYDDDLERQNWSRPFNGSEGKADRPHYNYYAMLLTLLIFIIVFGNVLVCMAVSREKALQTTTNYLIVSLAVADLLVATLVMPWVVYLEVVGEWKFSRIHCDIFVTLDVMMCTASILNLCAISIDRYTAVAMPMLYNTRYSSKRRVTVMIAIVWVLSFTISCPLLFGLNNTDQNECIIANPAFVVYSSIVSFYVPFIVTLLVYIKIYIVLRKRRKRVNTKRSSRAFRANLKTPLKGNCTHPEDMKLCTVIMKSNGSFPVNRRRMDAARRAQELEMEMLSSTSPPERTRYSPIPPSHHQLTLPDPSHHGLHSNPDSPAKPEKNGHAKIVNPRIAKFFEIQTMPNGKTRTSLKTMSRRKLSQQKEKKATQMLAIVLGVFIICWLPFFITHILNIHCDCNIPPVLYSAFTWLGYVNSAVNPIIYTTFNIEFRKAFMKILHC

Take `O=C1NCCN1CCN1CCC(n2cc(-c3ccc(F)cc3)c3ccc(Cl)cc32)CC1`: the figures for the ED50 in the assay with Rattus norvegicus [1], with Rattus norvegicus [2] and with Rattus norvegicus [4] were 9.3 µmol/kg, 0.3 µmol/kg and 0.68 µmol/kg, respectively. The IC50 in assay [3] worked out at 11 nM; in assay [5], 1.9 nM.

As to `Cc1cccc2c(-c3ccc(F)cc3)cn(C3CCN(CCN4CCNC4=O)CC3)c12`, the IC50 on D(2) dopamine receptor amounted to 370 nM; in assay [3] it was 23 nM; in assay [5] it was 3.6 nM.

With `Cc1ccc2c(c1)c(-c1ccc(F)cc1)cn2C1CCN(CCN2CCNC2=O)CC1`, the ED50 in the assay on Rattus norvegicus [1] is over 24 µmol/kg; in the assay on Rattus norvegicus [2] it was 0.019 µmol/kg; with Rattus norvegicus [4], 0.0081 µmol/kg; with Rattus norvegicus [6], 0.0041 µmol/kg. Besides, the half-maximal inhibitory concentration (IC50) was determined as 71 nM in assay [3] and 1.6 nM in assay [5].

As for `Cc1cccc2c(-c3ccc(F)cc3)cn(C3=CCN(CCN4CCNC4=O)CC3)c12`, the IC50 on D(2) dopamine receptor was 530 nM; in assay [3] it was 27 nM; in assay [5], 5.8 nM.

For `Cc1cccc2c1c(-c1ccc(F)cc1)cn2C1CCN(CCN2CCNC2=O)CC1`, the IC50 on D(2) dopamine receptor came to 200 nM; in assay [3] it was 34 nM; in assay [5] it was 7.9 nM.

As for `Cc1ccc2c(c1)c(-c1ccc(F)cc1)c(C)n2C1=CCN(CCN2CCNC2=O)CC1`, the IC50 is 1000 nM in assay [3] and 2.8 nM in assay [5].

As for `Cc1ccc2c(c1)c(-c1ccc(F)cc1)cn2C1CCN(C)CC1`, the IC50 is 190 nM in assay [3] and 4.5 nM in assay [5].

In the case of `CNC(=O)N(C)CCN1CCC(n2cc(-c3ccc(F)cc3)c3cc(C)ccc32)CC1`, the IC50 worked out at 1200 nM on D(2) dopamine receptor, 54 nM in assay [3] and 2.2 nM in assay [5]. The ED50 in the assay on Rattus norvegicus [1] is over 22 µmol/kg; in the assay on Rattus norvegicus [2], 0.036 µmol/kg; with Rattus norvegicus [4], 0.0021 µmol/kg; with Rattus norvegicus [6], 0.004 µmol/kg.

In assay [3], `O=C1NCCN1CCN1CCC(c2cn(-c3ccc(F)cc3)c3ccc(Cl)cc23)CC1` [SERTINDOLE] yielded an IC50 of 3.4 nM. In other words, the single-digit nanomolar range.

For `Cc1ccc2c(c1)c(-c1ccc(F)cc1)cn2C1CCN(CCNC(=O)N(C)C)CC1`, the IC50 was found to be 89 nM in assay [3] and 2.3 nM in assay [5].

On to `Cc1ccc2c(c1)c(-c1ccc(F)cc1)cn2C1=CCN(CCN2CCNC2=O)CC1`, for which the figures for the IC50 (at D(2) dopamine receptor; in assay [3]; in assay [5]) were 280 nM, 24 nM and 1.5 nM, respectively.

Turning to `Cc1ccc2c(c1)c(-c1ccc(F)cc1)cn2C1CCN(CCN2CCN(C(C)C)C2=O)CC1`, the ED50 is over 18 µmol/kg in the assay on Rattus norvegicus [1], 0.062 µmol/kg with Rattus norvegicus [2], 0.014 µmol/kg with Rattus norvegicus [4] and 0.019 µmol/kg in the assay with Rattus norvegicus [6]. Moreover, the IC50 worked out at 280 nM in assay [3] and 2.7 nM in assay [5].

Take `O=C1NCCN1CCN1CCC(n2cc(-c3ccc(F)cc3)c3cc(Cl)ccc32)CC1`: the figures for the IC50 in assay [3] and in assay [5] were 67 nM and 5.7 nM, respectively.

Consider `Cc1ccc2c(c1)c(-c1ccc(F)cc1)cn2N1CCN(C)CC1`, for which the IC50 in assay [3] turned out to be 500 nM; in assay [5], 15 nM.

For the compound `Cc1ccc2c(c1)c(-c1ccc(F)cc1)c(C)n2C1CCN(C)CC1`, the ED50 was over 30 µmol/kg in the assay on Rattus norvegicus [1], 0.25 µmol/kg in the assay on Rattus norvegicus [2], 0.028 µmol/kg in the assay with Rattus norvegicus [4] and 0.046 µmol/kg in the assay with Rattus norvegicus [6]. For the same compound, the values for the IC50 in assay [3] and in assay [5] were 2700 nM and 5.3 nM, respectively.

Consider `O=C1NCCN1CCN1CCC(n2cc(-c3ccc(F)cc3)c3cc(F)ccc32)CC1`, for which the IC50 in assay [3] was found to be 19 nM; in assay [5], 3.2 nM.

`CC(C)N1CCN(CCN2CCC(c3cn(-c4ccc(F)cc4)c4cc(Cl)ccc34)CC2)C1=O` came in with an IC50 in assay [3] of 70 nM. This lies in the double-digit nanomolar range.

With `Cc1ccc2c(c1)c(-c1ccc(F)cc1)c(C)n2C1CCN(CCN2CCNC2=O)CC1`, the 50% effective dose (ED50) in the assay with Rattus norvegicus [1] was over 23 µmol/kg; with Rattus norvegicus [2] it was 0.096 µmol/kg; in the assay on Rattus norvegicus [4], 0.0041 µmol/kg; with Rattus norvegicus [6], 0.038 µmol/kg. Further, the IC50 in assay [3] came out at 2300 nM; in assay [5], 3.4 nM.

In the case of `O=C1NCCN1CCN1CCC(n2cc(-c3ccc(F)cc3)c3ccccc32)CC1`, the values for the IC50 in assay [3] and in assay [5] were 6.3 nM and 3.1 nM, respectively.

In the case of `O=C1NCCN1CCN1CCC(n2cc(-c3ccc(F)cc3)c3cc(C(F)(F)F)ccc32)CC1`, the IC50 on D(2) dopamine receptor was 2500 nM; in assay [3] it was 190 nM; in assay [5], 9.3 nM.
